Here are results for two compounds from ChEMBL document CHEMBL1144933, “Novel bioactive and stable neurotensin peptide analogues capable of delivering radiopharmaceuticals and molecular beacons to tumors” (J Med Chem, 2003).

Structures are written as SMILES. Where a SMILES comes first, the peptide text is derived from it. [ ]: non-standard residue; d: D form. The star is where a group is joined. Gly(1-amidinopiperidin-4-yl) = N=C(N)N1CCC([C@H](N)C(=O)O)CC1; Ala(1-amidino-4-piperidyl) = N=C(N)N1CCC(C[C@H](N)C(=O)O)CC1; DTPA = O=C(O)CN(CCN(CC(=O)O)CC(=O)O)CCN(CC(=O)O)CC(=O)*; Gly(piperidin-4-yl) = N[C@H](C(=O)O)C1CCNCC1; Tle = CC(C)(C)[C@H](N)C(=O)O A value given as a limit tells only on which side of the number the result lay.

Data set [1] relates to Mus musculus. The experiment in a line: Biodistribution of [111In]-DTPA-NT in HT-29 tumor implanted SCID mice pancreas at 4 hr postinjection LSA administration. Format: ADME, organism-based. As to conditions: in vivo. The procedure, abridged:
(§1)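 Receptor-blocking (low specific activity) arm in male SCID mice with s.c. HT29 flank xenografts of about 0.3 g. Two animals received the same activity (10 μCi, jugular vein) diluted with cold NT to 0.5 Ci/mmol. Tissues were collected after cervical dislocation, radioassayed, and expressed as %ID/g.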

Data set [2] has as its system Mus musculus. The experiment in a line: Biodistribution of [111In]-DTPA-NT in HT-29 tumor implanted SCID mice spleen at 1 hr postinjection. The data set is classed as ADME, organism-based. As to conditions: in vivo. In a few lines: (§2)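 Male SCID mice bore HT29 xenografts from 1 × 10^6 cells given s.c. in both rear flanks. Tumours reached about 0.3 g by day 14. Under Metofane anaesthesia, mice received 20 μL (10 μCi) of 111In-DTPA-NT analogue (1400 Ci/mmol) via the jugular vein. Groups of n = 3 were killed by cervical dislocation at 1 and 4 h. Blood and tissues were gamma-counted and reported as %ID/g ± SE.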

Data set [3] has as its system Mus musculus. The experiment in a line: Biodistribution of [111In]-DTPA-NT in HT-29 tumor implanted SCID mice spleen at 4 hr postinjection LSA administration. Format: ADME, organism-based. The conditions noted are these: in vivo. The procedure, abridged:
as §1

The test system of data set [4] is Mus musculus. The experiment in a line: Biodistribution of [111In]DTPA-NT in HT-29 tumor implanted SCID mice tumor at 1 h postinjection. Format: ADME, organism-based. The conditions noted are these: in vivo. The procedure, abridged: as §2
Data set [5] relates to Mus musculus. The experiment in a line: Biodistribution of [111In]-DTPA-NT in HT-29 tumor implanted SCID mice tumor at 4 hr postinjection. As to conditions: in vivo. Format: ADME, organism-based. The procedure, abridged: as §2
In data set [6] the test system is Mus musculus. The experiment in a line: Biodistribution of [111In]DTPA-NT in HT-29 tumor implanted SCID mice tumor at 4 h postinjection LSA administration. The data set is classed as ADME, organism-based. The conditions noted are these: in vivo. The procedure, abridged: as §1
Data set [7] has as its system Mus musculus. The experiment in a line: Biodistribution of [111In]DTPA-NT in HT-29 tumor implanted SCID mice blood at 1 h postinjection. The data set is classed as ADME, organism-based. As to conditions: in vivo. In a few lines: as §2
The subject of data set [8] is Mus musculus. Briefly: Biodistribution of [111In]DTPA-NT in HT-29 tumor implanted SCID mice blood at 4 h postinjection. The data set is classed as ADME, organism-based. The conditions noted are these: in vivo. The procedure, abridged: as §2
For data set [9], the system named is Mus musculus. Briefly: Biodistribution of [111In]-DTPA-NT in HT-29 tumor implanted SCID mice blood at 4 hr postinjection LSA administration. The conditions noted are these: in vivo. The data set is classed as ADME, organism-based. The procedure, abridged:
as §1

The test system of data set [10] is Mus musculus. The experiment in a line: Biodistribution of [111In]DTPA-NT in HT-29 tumor implanted SCID mice kidneys at 1 h postinjection. The data set is classed as ADME, organism-based, Kidney. The conditions noted are these: in vivo. The procedure, abridged:
as §2

Data set [11] concerns Mus musculus. The experiment in a line: Biodistribution of [111In]DTPA-NT in HT-29 tumor implanted SCID mice kidneys at 4 h postinjection. The data set is classed as ADME, organism-based, Kidney. The conditions noted are these: in vivo. The procedure, abridged:
as §2

Data set [12] concerns Mus musculus. Briefly: Biodistribution of [111In]-DTPA-NT in HT-29 tumor implanted SCID mice kidneys at 4 hr postinjection LSA administration. The data set is classed as ADME, organism-based, Kidney. As to conditions: in vivo. In a few lines:
as §1

Data set [13] concerns Mus musculus. Briefly: Biodistribution of [111In]DTPA-NT in HT-29 tumor implanted SCID mice liver at 1 h postinjection. The data set is classed as ADME, organism-based. As to conditions: in vivo. The procedure, abridged: as §2
In data set [14] the test system is Mus musculus. Briefly: Biodistribution of [111In]DTPA-NT in HT-29 tumor implanted SCID mice liver at 4 h postinjection. Format: ADME, organism-based. As to conditions: in vivo. In a few lines:
as §2

In data set [15] the test system is Mus musculus. Briefly: Biodistribution of [111In]-DTPA-NT in HT-29 tumor implanted SCID mice liver at 4 hr postinjection LSA administration. The data set is classed as ADME, organism-based. The conditions noted are these: in vivo. The procedure, abridged:
as §1

The test system of data set [16] is Mus musculus. Briefly: Biodistribution of [111In]DTPA-NT in HT-29 tumor implanted SCID mice muscle at 1 h postinjection. The data set is classed as ADME, organism-based, Muscle tissue. As to conditions: in vivo. In a few lines:
as §2

In data set [17] the test system is Mus musculus. Briefly: Biodistribution of [111In]DTPA-NT in HT-29 tumor implanted SCID mice muscle at 4 h postinjection. Format: ADME, organism-based, Muscle tissue. The conditions noted are these: in vivo. The procedure, abridged:
as §2

Data set [18] concerns Mus musculus. Briefly: Biodistribution of [111In]-DTPA-NT in HT-29 tumor implanted SCID mice muscle at 4 hr postinjection LSA administration. Format: ADME, organism-based, Muscle tissue. The conditions noted are these: in vivo. In a few lines:
as §1

Data set [19] relates to Mus musculus. The experiment in a line: Biodistribution of [111In]DTPA-NT in HT-29 tumor implanted SCID mice pancreas at 1 h postinjection. The data set is classed as ADME, organism-based. As to conditions: in vivo. The procedure, abridged: as §2
Data set [20] has as its system Mus musculus. Briefly: Biodistribution of [111In]-DTPA-NT in HT-29 tumor implanted SCID mice pancreas at 4 h postinjection. The data set is classed as ADME, organism-based. The conditions noted are these: in vivo. The procedure, abridged: as §2
Data set [21] deals with Neurotensin receptor type 1 (Homo sapiens, UniProt P30989). The experiment in a line: Binding affinity towards neurotensin receptor in membranes prepared from HT-29 cell line, relative to [111In]-labeled neurotensin peptide.
Sequence of Neurotensin receptor type 1 (P30989 whole entry): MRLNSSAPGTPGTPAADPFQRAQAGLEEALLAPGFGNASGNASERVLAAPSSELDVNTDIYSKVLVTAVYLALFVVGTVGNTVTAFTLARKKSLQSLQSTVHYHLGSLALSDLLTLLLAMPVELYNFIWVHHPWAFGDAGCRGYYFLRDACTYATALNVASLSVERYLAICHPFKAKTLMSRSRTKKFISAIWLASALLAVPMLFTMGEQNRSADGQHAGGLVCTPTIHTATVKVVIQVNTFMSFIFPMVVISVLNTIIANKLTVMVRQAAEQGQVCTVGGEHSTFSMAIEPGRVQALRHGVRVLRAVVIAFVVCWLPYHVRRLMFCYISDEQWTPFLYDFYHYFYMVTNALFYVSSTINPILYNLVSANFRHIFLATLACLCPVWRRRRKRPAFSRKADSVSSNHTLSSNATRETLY
Data set [22] deals with Mus musculus. The experiment in a line: Biodistribution of [111In]DTPA-NT in HT-29 tumor implanted SCID mice spleen at 4 h postinjection. As to conditions: in vivo. Format: ADME, organism-based. In a few lines: as §2

In general, IC50 refers to the concentration needed to halve the response being measured. A lower IC50 goes with inhibition by little substance.

With `CC(C)C[C@H](NC(=O)[C@@H](NC(=O)[C@H](Cc1ccc(O)cc1)NC(=O)[C@@H]1CCCN1C(=O)[C@H](CCCN=C(N)N)NC(=O)[C@@H](NC(=O)[C@@H]1CCCN1C(=O)[C@@H](NC(=O)CN(CCN(CCN(CC(=O)O)CC(=O)O)CC(=O)O)CC(=O)O)C1CCNCC1)C1CCN(C(=N)N)CC1)C(C)(C)C)C(=O)O` ({DTPA}-[Gly(piperidin-4-yl)]P[Gly(1-amidinopiperidin-4-yl)]RPY[Tle]L-OH), the ID/g tissue with Mus musculus [1] turned out to be 0.051%; with Mus musculus [2], 0.18%; in the data set with Mus musculus [3] it was 0.088%; with Mus musculus [4], 2.831%; with Mus musculus [5], 2.177%; in the data set with Mus musculus [6], 0.263%. The ID/g tissue with Mus musculus [7] is on record as 0.416%; with Mus musculus [8], 0.03%; in the data set on Mus musculus [9], 0.027%; in the data set on Mus musculus [10], 6.141%; with Mus musculus [11] it was 4.841%; in the data set with Mus musculus [12], 5.725%. The ID/g tissue was found to be 0.203% in the data set on Mus musculus [13]; 0.133% in the data set with Mus musculus [14]; 0.168% in the data set with Mus musculus [15]; 0.092% with Mus musculus [16]; 0.021% in the data set on Mus musculus [17]; 0.03% in the data set on Mus musculus [18]. The values for the ID/g tissue with Mus musculus [19], in the data set on Mus musculus [20] and in the data set with Mus musculus [22] were 0.152%, 0.03% and 0.085%, respectively. For the same compound, in [21], the IC50 stood at 0.3 nM.
Compound `CC(C)C[C@H](NC(=O)[C@@H](NC(=O)[C@H](Cc1ccc(O)cc1)NC(=O)[C@@H]1CCCN1C(=O)[C@H](CCCNC(=N)N)NC(=O)[C@@H](NC(=O)[C@@H]1CCCN1C(=O)[C@H](CC1CCN(C(=N)N)CC1)NC(=O)CN(CCN(CCN(CC(=O)O)CC(=O)O)CC(=O)O)CC(=O)O)C1CCN(C(=N)N)CC1)C(C)(C)C)C(=O)O` ({DTPA}-[Ala(1-amidino-4-piperidyl)]P[Gly(1-amidinopiperidin-4-yl)]RPY[Tle]L-OH) had an IC50 in data set [21] (ht-29) above 1000 nM.
